Activity calls are given as the source filed them. The rule behind the calls is not given here.
What was measured:
[1] = Therapeutic index, ratio of cytotoxic TC50 for mouse HT22 cells to neuroprotective PD50 for mouse HT22 cells; assay type: cell-based, HT-22; details: read-out: TI
[2] = Neurotoxicity in mouse HT22 cells assessed as cell viability after 24 hrs by MTS assay; assay type: toxicity, cell-based, HT-22; details: read-out: TC50
In short: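 HT22 cells were seeded at 5.0 × 10^3 per well, cultured overnight, and treated with a range of compound concentrations without glutamate for 24 h. MTS was added for 2 h and absorbance read at 490 nm. Viability was expressed as percent of untreated cells, and TC50 was fit from titration curves (7- or 12-point, n = 3–4).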

[3] = test system: Radical scavenging activity; test: Antioxidant activity assessed as DPPH free radical scavenging activity at 20 uM; assay type: functional
In short: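 Test agents at 20 μM final, added to 100 μM DPPH in methanol; absorbance at 517 nm monitored immediately for 10 min. Trolox and ascorbic acid served as positive controls, and the rate of absorbance loss was taken as antioxidant potency.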

HT-22 [4] = test: Neuroprotective activity in mouse HT22 cells assessed as prevention from glutamate-induced oxidative cell death by MTS assay; assay type: functional
In short: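 HT22 cells grown in high-glucose DMEM with 10% FBS and antibiotic-antimycotic at 37°C, 5% CO2. Seeded at 5.0 × 10^3 cells/well overnight, then given 10 mM glutamate (final) plus compound from DMSO stock. MTS added 24 h after treatment, 2 h at 37°C, A490 read. Viability taken as % of untreated cells. PC50 from 12-point titrations; experiments repeated at least four times.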

HT-22 [5] = test: Antioxidant activity in mouse HT22 cells assessed as prevention of glutamate-induced GSH depletion at 25 uM; assay type: functional, cell-based
In short: (§1)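 HT22 cells were exposed to 10 mM glutamate plus compound (DMSO stock) for 8 h. Total glutathione (reduced plus oxidized) in the supernatant of the cell homogenate was measured with a glutathione reductase enzymatic recycling kit. GSH reacts with DTNB to give TNB, read at 405 nm.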

HT-22 [6] = test: Neuroprotective activity in mouse HT22 cells assessed as prevention from tBuOOH-induced oxidative cell death after 3 hrs by MTS assay; assay type: functional, cell-based
In short: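 HT22 cells were seeded at 5.0 × 10^3 per well and cultured overnight, then exposed to 50 μM t-BuOOH (final) plus compound for 3 h. Medium was removed, cells were washed with HBSS and returned to normal medium. MTS was added 24 h after initial treatment, absorbance was read at 490 nm after 2 h, and viability was expressed as percent of untreated cells.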

HT-22 [7] = test: Neuroprotective activity in mouse HT22 cells assessed as reduction of glutamate-induced mitochondrial fragmentation at 250 nM after 8 hrs by Mitotracker DR staining-based fluorescence microscopic analysis; assay type: functional, cell-based
In short: (§2)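 HT22 cells were given 10 mM glutamate plus compound for 8 h, then co-stained with MitoSOX Red (5 μM final) and Mitotracker Deep Red (10 nM final) for 20 min. Cells were washed twice with HBSS and imaged live by fluorescence microscopy in HBSS.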

HT-22 [8] = test: Antioxidant activity in mouse HT22 cells assessed as upregulation of HO1 gene expression at 250 nM after 16 hrs by qRT-PCR analysis in the absence of glutamate; assay type: functional, cell-based
In short: (§3)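 HT22 cells were seeded at 3.0 × 10^5 per well and cultured overnight, then treated with or without 10 mM glutamate plus compound (DMSO stock) for 16 h. Cells were trypsinized and washed in cold Ca/Mg-free HBSS. HO-1 and NQO-1 mRNA were measured by qRT-PCR with β2-microglobulin as reference gene, and fold change was calculated by the Livak method.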

HT-22 [9] = test: Antioxidant activity in mouse HT22 cells assessed as upregulation of HO1 protein expression 8 hrs by Western blotting analysis; assay type: functional, cell-based
Mus musculus [10] = test: Toxicity in BALB/cByJ mouse assessed as outward signs of pain at 50 mg/kg, ip daily for 3 weeks measured 2 hrs after final injection; assay type: organism-based; design: dose 50 mg/kg, route intraperitoneal; details: in vivo
Mus musculus [11] = test: Toxicity in BALB/cByJ mouse assessed as outward signs of distress at 50 mg/kg, ip daily for 3 weeks measured 2 hrs after final injection; assay type: organism-based; design: dose 50 mg/kg, route intraperitoneal; details: in vivo
Mus musculus [12] = test: Toxicity in BALB/cByJ mouse assessed as weight loss at 50 mg/kg, ip daily for 3 weeks measured 2 hrs after final injection; assay type: organism-based; design: dose 50 mg/kg, route intraperitoneal; details: in vivo
HT-22 [13] = test: Antioxidant activity in mouse HT22 cells assessed as reduction in glutamate-induced upregulation of HO1 gene expression at 250 nM after 16 hrs by qRT-PCR analysis relative to glutamate-treated control; assay type: functional, cell-based; in short: as §3
HT-22 [14] = test: Antioxidant activity in mouse HT22 cells assessed as prevention of glutamate-induced intracellular accumulation of free radicals at 250 nM after 8 hrs by spectrofluorometric analysis; assay type: functional, cell-based
In short: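 HT22 cells were seeded at 5.0 × 10^3 per well and cultured overnight, then given 10 mM glutamate plus compound for 8 h. Rho123 was added at 5 μM final for 20 min, cells were washed twice with HBSS, and oxidized Rho123 fluorescence was read at 500 nm excitation and 536 nm emission.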

Mus musculus [15] = test: Toxicity in BALB/cByJ mouse assessed as biochemical parameters at 50 mg/kg, ip daily for 3 weeks measured 2 hrs after final injection; assay type: organism-based; design: dose 50 mg/kg, route intraperitoneal; details: in vivo
HT-22 [16] = test: Neuroprotective activity in mouse HT22 cells assessed as reduction of glutamate-induced mitochondrial superoxide generation at 250 nM after 8 hrs by MitoSOX RED staining-based fluorescence microscopic analysis; assay type: functional, cell-based; in short: as §2
HT-22 [17] = test: Antioxidant activity in mouse HT22 cells assessed as upregulation of NQO1 gene expression at 250 nM after 16 hrs by qRT-PCR analysis in the absence of glutamate; assay type: functional, cell-based; in short: as §3
[18] = biological target: T1, Serine/threonine-protein phosphatase PGAM5, mitochondrial (Mus musculus) (UniProt Q8BX10); test: Inhibition of glutamate-induced increase in lower band of PGAM5 in mouse HT22 cells at 125 nM after 16 hrs by Western blotting analysis; assay type: cell-based; details: HT-22
T1 sequence (whole entry): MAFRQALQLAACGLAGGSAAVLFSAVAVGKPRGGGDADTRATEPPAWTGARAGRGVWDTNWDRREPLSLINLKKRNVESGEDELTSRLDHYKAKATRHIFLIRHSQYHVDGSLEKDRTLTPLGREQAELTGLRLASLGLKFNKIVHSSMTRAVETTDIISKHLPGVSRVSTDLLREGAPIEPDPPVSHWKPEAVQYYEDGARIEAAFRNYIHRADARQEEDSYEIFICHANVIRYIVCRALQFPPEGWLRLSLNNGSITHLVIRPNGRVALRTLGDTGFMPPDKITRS
In short: (§4)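 HT22 cells were treated with 10 mM glutamate plus compound for 16 h, harvested, and lysed in low-salt buffer (50 mM Tris-HCl pH 7.4, 150 mM NaCl, 10% glycerol, Triton X-100, protease/phosphatase inhibitors) for 30 min with a brief sonication. Lysates were run on 4–12% gels and immunoblotted for phospho-Drp1 Ser637, total Drp1, PGAM5, actin and α-tubulin, then analyzed by densitometry.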

HT-22 [19] = test: Antioxidant activity in mouse HT22 cells assessed as reduction in glutamate-induced upregulation of HO1 gene expression at 250 nM after 16 hrs by qRT-PCR analysis relative to untreated control; assay type: functional, cell-based; in short: as §3
HT-22 [20] = test: Antioxidant activity in mouse HT22 cells assessed as upregulation of NQO1 protein expression 8 hrs by Western blotting analysis; assay type: functional, cell-based
[21] = biological target: Dynamin-1-like protein (Mus musculus) (UniProt Q8K1M6); test: Inhibition of glutamate-induced decrease in DRP1 phosphorylation at serine 637 in mouse HT22 cells at 125 nM after 16 hrs by Western blotting analysis; assay type: cell-based; details: HT-22; in short: as §4
HT-22 [22] = test: Antioxidant activity in mouse HT22 cells assessed as reduction in glutamate-induced upregulation of NQO1 gene expression at 250 nM after 16 hrs by qRT-PCR analysis relative to glutamate-treated control; assay type: functional, cell-based; in short: as §3
HT-22 [23] = test: Antioxidant activity in mouse HT22 cells assessed as prevention of glutamate-induced GSH depletion at 50 uM; assay type: functional, cell-based; in short: as §1

Dynamin-1-like protein (Mus musculus), sequence (Q8K1M6 whole entry): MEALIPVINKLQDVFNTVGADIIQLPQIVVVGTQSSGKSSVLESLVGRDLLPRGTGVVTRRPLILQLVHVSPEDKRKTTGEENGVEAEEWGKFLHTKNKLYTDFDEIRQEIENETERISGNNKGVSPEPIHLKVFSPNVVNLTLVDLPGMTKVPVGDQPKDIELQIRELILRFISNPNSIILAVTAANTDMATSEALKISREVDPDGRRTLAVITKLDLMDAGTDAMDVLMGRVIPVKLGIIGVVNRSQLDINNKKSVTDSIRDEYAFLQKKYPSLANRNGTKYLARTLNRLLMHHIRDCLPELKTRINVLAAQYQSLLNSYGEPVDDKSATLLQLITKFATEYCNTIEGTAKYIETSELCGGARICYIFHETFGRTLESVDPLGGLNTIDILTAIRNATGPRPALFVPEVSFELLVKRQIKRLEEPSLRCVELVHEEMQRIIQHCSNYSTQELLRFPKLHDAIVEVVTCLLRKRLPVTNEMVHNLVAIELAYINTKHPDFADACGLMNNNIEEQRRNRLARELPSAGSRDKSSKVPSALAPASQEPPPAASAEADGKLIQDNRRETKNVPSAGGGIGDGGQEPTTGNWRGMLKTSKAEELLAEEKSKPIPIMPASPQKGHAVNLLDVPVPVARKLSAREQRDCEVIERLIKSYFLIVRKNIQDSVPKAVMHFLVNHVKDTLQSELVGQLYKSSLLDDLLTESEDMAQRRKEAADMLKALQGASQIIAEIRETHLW

COc1ccc(CNC2=CC(=O)c3ccccc3C2=O)cc1
selectivity ratio [1]: 877 | CC50 at 24 h [2]: > 100 µM

O=C1O[C@H]([C@@H](O)CO)C(O)=C1O
Activity [3]: Active

Cc1ccc(CNC2=CC(=O)c3ccccc3C2=O)cc1
selectivity ratio [1]: > 1520 | PD50 (HT-22 [4]): 66 nM | CC50 at 24 h [2]: > 100 µM

O=C(O)C1=CC(=O)c2ccccc2C1=O
selectivity ratio [1]: 140 | CC50 at 24 h [2]: > 100 µM

Cc1c(C)c2c(c(C)c1O)CCC(C)(C(=O)O)O2 (stereo not drawn)
Activity (HT-22 [5]): inactive | Activity (HT-22 [6]): inactive | Activity [3]: Active

COC(=O)c1ccc(CNC2=CC(=O)c3ccccc3C2=O)cc1
selectivity ratio [1]: 431 | CC50 at 24 h [2]: > 100 µM

O=C1C=C(NCCc2ccccc2)C(=O)c2ccccc21
selectivity ratio [1]: 171 | CC50 at 24 h [2]: > 100 µM

O=C1C=C(NCc2cccnc2)C(=O)c2ccccc21
selectivity ratio [1]: 172 | CC50 at 24 h [2]: 37 µM

C#CCNC1=CC(=O)c2ccccc2C1=O
selectivity ratio [1]: 442 | PD50 (HT-22 [4]): 120 nM | CC50 at 24 h [2]: 53 µM

NC1=CC(=O)c2ccccc2C1=O
selectivity ratio [1]: 803 | PD50 (HT-22 [4]): 61 nM | CC50 at 24 h [2]: 49 µM

O=C1C=C(NCc2ccc(Cl)c(Cl)c2)C(=O)c2ccccc21
selectivity ratio [1]: > 2170 | PD50 (HT-22 [4]): 46 nM | CC50 at 24 h [2]: > 100 µM

O=C1C=C(NCc2ccccc2)C(=O)c2ccccc21
Activity (HT-22 [7]): Active | Activity (HT-22 [8]): inactive | Activity (HT-22 [9]): inactive | selectivity ratio [1]: > 1140 | Activity (Mus musculus [10]): Non-toxic | Activity (HT-22 [6]): Active | Activity (Mus musculus [11]): Non-toxic | Activity (Mus musculus [12]): Non-toxic | Activity (HT-22 [13]): Active | Activity (HT-22 [14]): Active | Activity (Mus musculus [15]): Non-toxic | Activity (HT-22 [16]): Active | Activity (HT-22 [17]): inactive | PD50 (HT-22 [4]): 88 nM | inhibition [18]: Active | Activity [3]: inactive | Activity (HT-22 [19]): inactive | CC50 at 24 h [2]: > 100 µM | Activity (HT-22 [20]): inactive | inhibition [21]: Active | Activity (HT-22 [22]): inactive

O=C1C=C(Nc2ccccc2)C(=O)c2ccccc21
selectivity ratio [1]: 109 | PD50 (HT-22 [4]): 64 nM | CC50 at 24 h [2]: 7 µM

CC1=C(N)C(=O)c2ccccc2C1=O
selectivity ratio [1]: 31 | CC50 at 24 h [2]: 54 µM

CN1C(=O)C(Cc2c[nH]c3ccccc23)NC1=S (stereo not drawn)
Activity (HT-22 [23]): inactive

CCCNC1=CC(=O)c2ccccc2C1=O
selectivity ratio [1]: 91 | CC50 at 24 h [2]: 30 µM

CN(C)C1=CC(=O)c2ccccc2C1=O
selectivity ratio [1]: > 407 | PD50 (HT-22 [4]): 246 nM | CC50 at 24 h [2]: > 100 µM

Reference: ChEMBL document CHEMBL2331435, “Structure-activity relationship study of vitamin k derivatives yields highly potent neuroprotective agents” (J Med Chem, 2013)
